Measurements: ChEMBL document CHEMBL3286292, “Synthesis and antimicrobial activity of amine linked bis- and tris-heterocycles” (2014)

Assays:
Format in all cases: functional
[1] = tested on: Staphylococcus aureus; assay: Antibacterial activity against Staphylococcus aureus assessed as growth inhibition at 100 ug/well after 24 hrs by agar well diffusion method; conditions: read-out: DIZ
How it was run: (§1)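 Agar well diffusion on […] swabbed with a 24 h broth culture. Samples were dissolved in DMSO and loaded at three per-well amounts into 6 mm wells. Incubation was 37 °C for 24 h, then inhibition zone diameter was read in mm. DMSO served as the negative control. Runs were in duplicate and averaged.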

[2] = tested on: Penicillium chrysogenum; assay: Antifungal activity against Penicillium chrysogenum assessed as growth inhibition after 48 hrs by broth dilution method
How it was run: (§2)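 Tube broth dilution with nutrient broth as diluent. Compound dilutions were added to fungal cultures and incubated at 28 °C for 48 h. A solvent control without sample was included. MIC was the lowest concentration with no visible growth or turbidity.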

[3] = tested on: Staphylococcus aureus; assay: Bactericidal activity against Staphylococcus aureus after 24 hrs
[4] = tested on: Klebsiella pneumoniae; assay: Antibacterial activity against Klebsiella pneumoniae assessed as growth inhibition after 24 hrs by broth dilution method
How it was run: (§3)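 Tube broth dilution with fresh nutrient broth as diluent and a 24 h old bacterial culture. Compound dilutions were added to the tubes, which were incubated at 37 °C for 24 h. Solvent control without sample was run in parallel. MIC was the lowest concentration showing no visible turbidity.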

[5] = tested on: Pseudomonas aeruginosa; assay: Antibacterial activity against Pseudomonas aeruginosa assessed as growth inhibition after 24 hrs by broth dilution method; how it was run: as §3
[6] = tested on: Bacillus subtilis; assay: Antibacterial activity against Bacillus subtilis assessed as growth inhibition at 50 ug/well after 24 hrs by agar well diffusion method; conditions: read-out: DIZ; how it was run: as §1
[7] = tested on: Bacillus subtilis; assay: Antibacterial activity against Bacillus subtilis assessed as growth inhibition after 24 hrs by broth dilution method; how it was run: as §3
[8] = tested on: Staphylococcus aureus; assay: Antibacterial activity against Staphylococcus aureus assessed as growth inhibition after 24 hrs by broth dilution method; how it was run: as §3
[9] = tested on: Aspergillus niger; assay: Antifungal activity against Aspergillus niger assessed as growth inhibition after 48 hrs by broth dilution method; how it was run: as §2
[10] = tested on: Pseudomonas aeruginosa; assay: Antibacterial activity against Pseudomonas aeruginosa assessed as growth inhibition at 100 ug/well after 24 hrs by agar well diffusion method; conditions: read-out: DIZ; how it was run: as §1
[11] = tested on: Klebsiella pneumoniae; assay: Antibacterial activity against Klebsiella pneumoniae assessed as growth inhibition at 25 ug/well after 24 hrs by agar well diffusion method; conditions: read-out: DIZ; how it was run: as §1
[12] = tested on: Klebsiella pneumoniae; assay: Antibacterial activity against Klebsiella pneumoniae assessed as growth inhibition at 100 ug/well after 24 hrs by agar well diffusion method; conditions: read-out: DIZ; how it was run: as §1
[13] = tested on: Staphylococcus aureus; assay: Antibacterial activity against Staphylococcus aureus assessed as growth inhibition at 25 ug/well after 24 hrs by agar well diffusion method; conditions: read-out: DIZ; how it was run: as §1
[14] = tested on: Bacillus subtilis; assay: Bactericidal activity against Bacillus subtilis after 24 hrs
[15] = tested on: Klebsiella pneumoniae; assay: Bactericidal activity against Klebsiella pneumoniae after 24 hrs
[16] = tested on: Aspergillus niger; assay: Antifungal activity against Aspergillus niger assessed as inhibition of spore germination at 50 ug/well after 48 hrs by agar well diffusion method; conditions: read-out: DIZ
How it was run: (§4)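 Well diffusion using 6 mm bored wells loaded with DMSO solutions at three per-well amounts, with a DMSO negative control. Plates were held at 28 °C for 48 h, then zone of inhibition diameter was measured in mm. Runs were in duplicate and averaged.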

[17] = tested on: Staphylococcus aureus; assay: Antibacterial activity against Staphylococcus aureus assessed as growth inhibition at 50 ug/well after 24 hrs by agar well diffusion method; conditions: read-out: DIZ; how it was run: as §1
[18] = tested on: Aspergillus niger; assay: Fungicidal activity against Aspergillus niger after 48 hrs
[19] = tested on: Bacillus subtilis; assay: Antibacterial activity against Bacillus subtilis assessed as growth inhibition at 100 ug/well after 24 hrs by agar well diffusion method; conditions: read-out: DIZ; how it was run: as §1
[20] = tested on: Pseudomonas aeruginosa; assay: Antibacterial activity against Pseudomonas aeruginosa assessed as growth inhibition at 50 ug/well after 24 hrs by agar well diffusion method; conditions: read-out: DIZ; how it was run: as §1
[21] = tested on: Penicillium chrysogenum; assay: Fungicidal activity against Penicillium chrysogenum after 48 hrs
[22] = tested on: Aspergillus niger; assay: Antifungal activity against Aspergillus niger assessed as inhibition of spore germination at 25 ug/well after 48 hrs by agar well diffusion method; conditions: read-out: DIZ; how it was run: as §4
[23] = tested on: Pseudomonas aeruginosa; assay: Bactericidal activity against Pseudomonas aeruginosa after 24 hrs
[24] = tested on: Klebsiella pneumoniae; assay: Antibacterial activity against Klebsiella pneumoniae assessed as growth inhibition at 50 ug/well after 24 hrs by agar well diffusion method; conditions: read-out: DIZ; how it was run: as §1
[25] = tested on: Bacillus subtilis; assay: Antibacterial activity against Bacillus subtilis assessed as growth inhibition at 25 ug/well after 24 hrs by agar well diffusion method; conditions: read-out: DIZ; how it was run: as §1
[26] = tested on: Pseudomonas aeruginosa; assay: Antibacterial activity against Pseudomonas aeruginosa assessed as growth inhibition at 25 ug/well after 24 hrs by agar well diffusion method; conditions: read-out: DIZ; how it was run: as §1
[27] = tested on: Aspergillus niger; assay: Ratio of MFC to MIC for Aspergillus niger
[28] = tested on: Staphylococcus aureus; assay: Ratio of MBC to MIC for Staphylococcus aureus

MIC [2] [µg] | MIC [4] [µg] | MIC [5] [µg] | MIC [7] [µg] | MIC [8] [µg] | MIC [9] [µg] | Structure (SMILES) | zone of inhibition at 100 µg/disc [1] [mm] | MBC [3] [µg] | zone of inhibition at 50 µg/disc [6] [mm] | zone of inhibition at 100 µg/disc [10] [mm] | zone of inhibition at 25 µg/disc [11] [mm] | zone of inhibition at 100 µg/disc [12] [mm] | zone of inhibition at 25 µg/disc [13] [mm] | MBC [14] [µg] | MBC [15] [µg] | zone of inhibition at 50 µg/disc [16] [mm] | zone of inhibition at 50 µg/disc [17] [mm] | MFC [18] [µg] | zone of inhibition at 100 µg/disc [19] [mm] | zone of inhibition at 50 µg/disc [20] [mm] | also measured
25 | 50 | 50 | 50 | 12.5 | 12.5 | c1ccc(-c2c[nH]c(Nc3cc(-c4ccccc4)n(-c4nc(-c5ccccc5)cs4)n3)n2)cc1 | 30 | 50 | 26 | 20 | 28 | 33 | 27 | 200 | >200 | 34 | 28 | 100 | 27 | 17 | MFC [21]: 100 µg; zone of inhibition at 25 µg/disc [22]: 32 mm; MBC [23]: >200 µg; zone of inhibition at 50 µg/disc [24]: 29 mm; zone of inhibition at 25 µg/disc [25]: 24 mm; zone of inhibition at 25 µg/disc [26]: 15 mm
25 | 50 | 50 | 50 | 6.25 | 6.25 | Clc1ccc(-c2c[nH]c(Nc3cc(-c4ccc(Cl)cc4)n(-c4nc(-c5ccc(Cl)cc5)cs4)n3)n2)cc1 | 35 | 12.5 | 29 | 23 | 32 | 38 | 32 | 200 | 200 | 36 | 33 | 12.5 | 30 | 19 | Ratio [27]: 2; MFC [21]: 100 µg; zone of inhibition at 25 µg/disc [22]: 33 mm; MBC [23]: 200 µg; Ratio [28]: 2; zone of inhibition at 50 µg/disc [24]: 34 mm; zone of inhibition at 25 µg/disc [25]: 27 mm; zone of inhibition at 25 µg/disc [26]: 18 mm
50 | 25 | 50 | 25 | 6.25 | 12.5 | Clc1ccc(-c2csc(Nc3cc(-c4ccc(Cl)cc4)n(-c4nc(-c5ccc(Cl)cc5)cs4)n3)n2)cc1 | 38 | 12.5 | 32 | 25 | 35 | 41 | 34 | 100 | 100 | 31 | 36 | 100 | 35 | 22 | MFC [21]: 200 µg; zone of inhibition at 25 µg/disc [22]: 29 mm; MBC [23]: 200 µg; Ratio [28]: 2; zone of inhibition at 50 µg/disc [24]: 37 mm; zone of inhibition at 25 µg/disc [25]: 29 mm; zone of inhibition at 25 µg/disc [26]: 20 mm
